In ChEMBL document CHEMBL1795296, “Synthesis, structural elucidation, DNA-PK inhibition, homology modelling and anti-platelet activity of morpholino-substituted-1,3-naphth-oxazines” (Bioorg Med Chem, 2011):

Columns and labels:
[1] = molecular target: T1, DNA-dependent protein kinase catalytic subunit (Homo sapiens, UniProt P78527); assay: Inhibition of purified DNA-PK by ADP-Glo Kinase assay
Outline: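 Reaction used 5× buffer (250 mM Hepes, 500 mM KCl, 50 mM MgCl2, 1 mM EGTA, 0.5 mM EDTA, 5 mM DTT) diluted to 1×, with BSA and ATP (0.5 mM stock). Drug or water added; 30 °C, 5 min. ADP read by ADP-Glo luminescence; IC50 from curve fitting.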

Platelet = assay: Anti-platelet activity in human blood assessed as inhibition of collagen induced human platelet aggregation; type: functional, cell-based
Outline: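 Collagen-triggered aggregation measured optically in a two-channel platelet aggregometer.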

[2] = molecular target: T1, DNA-dependent protein kinase catalytic subunit; assay: Inhibition of DNA-PK
Outline: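 The buffer was 1× reaction buffer of Hepes, KCl, MgCl2, EGTA, EDTA and DTT, with drug or water added. Reactions ran 5 min at 30 °C. ADP formed was read by ADP-Glo luminescence, and IC50 was obtained by curve fitting.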

T1 sequence (P78527 whole entry): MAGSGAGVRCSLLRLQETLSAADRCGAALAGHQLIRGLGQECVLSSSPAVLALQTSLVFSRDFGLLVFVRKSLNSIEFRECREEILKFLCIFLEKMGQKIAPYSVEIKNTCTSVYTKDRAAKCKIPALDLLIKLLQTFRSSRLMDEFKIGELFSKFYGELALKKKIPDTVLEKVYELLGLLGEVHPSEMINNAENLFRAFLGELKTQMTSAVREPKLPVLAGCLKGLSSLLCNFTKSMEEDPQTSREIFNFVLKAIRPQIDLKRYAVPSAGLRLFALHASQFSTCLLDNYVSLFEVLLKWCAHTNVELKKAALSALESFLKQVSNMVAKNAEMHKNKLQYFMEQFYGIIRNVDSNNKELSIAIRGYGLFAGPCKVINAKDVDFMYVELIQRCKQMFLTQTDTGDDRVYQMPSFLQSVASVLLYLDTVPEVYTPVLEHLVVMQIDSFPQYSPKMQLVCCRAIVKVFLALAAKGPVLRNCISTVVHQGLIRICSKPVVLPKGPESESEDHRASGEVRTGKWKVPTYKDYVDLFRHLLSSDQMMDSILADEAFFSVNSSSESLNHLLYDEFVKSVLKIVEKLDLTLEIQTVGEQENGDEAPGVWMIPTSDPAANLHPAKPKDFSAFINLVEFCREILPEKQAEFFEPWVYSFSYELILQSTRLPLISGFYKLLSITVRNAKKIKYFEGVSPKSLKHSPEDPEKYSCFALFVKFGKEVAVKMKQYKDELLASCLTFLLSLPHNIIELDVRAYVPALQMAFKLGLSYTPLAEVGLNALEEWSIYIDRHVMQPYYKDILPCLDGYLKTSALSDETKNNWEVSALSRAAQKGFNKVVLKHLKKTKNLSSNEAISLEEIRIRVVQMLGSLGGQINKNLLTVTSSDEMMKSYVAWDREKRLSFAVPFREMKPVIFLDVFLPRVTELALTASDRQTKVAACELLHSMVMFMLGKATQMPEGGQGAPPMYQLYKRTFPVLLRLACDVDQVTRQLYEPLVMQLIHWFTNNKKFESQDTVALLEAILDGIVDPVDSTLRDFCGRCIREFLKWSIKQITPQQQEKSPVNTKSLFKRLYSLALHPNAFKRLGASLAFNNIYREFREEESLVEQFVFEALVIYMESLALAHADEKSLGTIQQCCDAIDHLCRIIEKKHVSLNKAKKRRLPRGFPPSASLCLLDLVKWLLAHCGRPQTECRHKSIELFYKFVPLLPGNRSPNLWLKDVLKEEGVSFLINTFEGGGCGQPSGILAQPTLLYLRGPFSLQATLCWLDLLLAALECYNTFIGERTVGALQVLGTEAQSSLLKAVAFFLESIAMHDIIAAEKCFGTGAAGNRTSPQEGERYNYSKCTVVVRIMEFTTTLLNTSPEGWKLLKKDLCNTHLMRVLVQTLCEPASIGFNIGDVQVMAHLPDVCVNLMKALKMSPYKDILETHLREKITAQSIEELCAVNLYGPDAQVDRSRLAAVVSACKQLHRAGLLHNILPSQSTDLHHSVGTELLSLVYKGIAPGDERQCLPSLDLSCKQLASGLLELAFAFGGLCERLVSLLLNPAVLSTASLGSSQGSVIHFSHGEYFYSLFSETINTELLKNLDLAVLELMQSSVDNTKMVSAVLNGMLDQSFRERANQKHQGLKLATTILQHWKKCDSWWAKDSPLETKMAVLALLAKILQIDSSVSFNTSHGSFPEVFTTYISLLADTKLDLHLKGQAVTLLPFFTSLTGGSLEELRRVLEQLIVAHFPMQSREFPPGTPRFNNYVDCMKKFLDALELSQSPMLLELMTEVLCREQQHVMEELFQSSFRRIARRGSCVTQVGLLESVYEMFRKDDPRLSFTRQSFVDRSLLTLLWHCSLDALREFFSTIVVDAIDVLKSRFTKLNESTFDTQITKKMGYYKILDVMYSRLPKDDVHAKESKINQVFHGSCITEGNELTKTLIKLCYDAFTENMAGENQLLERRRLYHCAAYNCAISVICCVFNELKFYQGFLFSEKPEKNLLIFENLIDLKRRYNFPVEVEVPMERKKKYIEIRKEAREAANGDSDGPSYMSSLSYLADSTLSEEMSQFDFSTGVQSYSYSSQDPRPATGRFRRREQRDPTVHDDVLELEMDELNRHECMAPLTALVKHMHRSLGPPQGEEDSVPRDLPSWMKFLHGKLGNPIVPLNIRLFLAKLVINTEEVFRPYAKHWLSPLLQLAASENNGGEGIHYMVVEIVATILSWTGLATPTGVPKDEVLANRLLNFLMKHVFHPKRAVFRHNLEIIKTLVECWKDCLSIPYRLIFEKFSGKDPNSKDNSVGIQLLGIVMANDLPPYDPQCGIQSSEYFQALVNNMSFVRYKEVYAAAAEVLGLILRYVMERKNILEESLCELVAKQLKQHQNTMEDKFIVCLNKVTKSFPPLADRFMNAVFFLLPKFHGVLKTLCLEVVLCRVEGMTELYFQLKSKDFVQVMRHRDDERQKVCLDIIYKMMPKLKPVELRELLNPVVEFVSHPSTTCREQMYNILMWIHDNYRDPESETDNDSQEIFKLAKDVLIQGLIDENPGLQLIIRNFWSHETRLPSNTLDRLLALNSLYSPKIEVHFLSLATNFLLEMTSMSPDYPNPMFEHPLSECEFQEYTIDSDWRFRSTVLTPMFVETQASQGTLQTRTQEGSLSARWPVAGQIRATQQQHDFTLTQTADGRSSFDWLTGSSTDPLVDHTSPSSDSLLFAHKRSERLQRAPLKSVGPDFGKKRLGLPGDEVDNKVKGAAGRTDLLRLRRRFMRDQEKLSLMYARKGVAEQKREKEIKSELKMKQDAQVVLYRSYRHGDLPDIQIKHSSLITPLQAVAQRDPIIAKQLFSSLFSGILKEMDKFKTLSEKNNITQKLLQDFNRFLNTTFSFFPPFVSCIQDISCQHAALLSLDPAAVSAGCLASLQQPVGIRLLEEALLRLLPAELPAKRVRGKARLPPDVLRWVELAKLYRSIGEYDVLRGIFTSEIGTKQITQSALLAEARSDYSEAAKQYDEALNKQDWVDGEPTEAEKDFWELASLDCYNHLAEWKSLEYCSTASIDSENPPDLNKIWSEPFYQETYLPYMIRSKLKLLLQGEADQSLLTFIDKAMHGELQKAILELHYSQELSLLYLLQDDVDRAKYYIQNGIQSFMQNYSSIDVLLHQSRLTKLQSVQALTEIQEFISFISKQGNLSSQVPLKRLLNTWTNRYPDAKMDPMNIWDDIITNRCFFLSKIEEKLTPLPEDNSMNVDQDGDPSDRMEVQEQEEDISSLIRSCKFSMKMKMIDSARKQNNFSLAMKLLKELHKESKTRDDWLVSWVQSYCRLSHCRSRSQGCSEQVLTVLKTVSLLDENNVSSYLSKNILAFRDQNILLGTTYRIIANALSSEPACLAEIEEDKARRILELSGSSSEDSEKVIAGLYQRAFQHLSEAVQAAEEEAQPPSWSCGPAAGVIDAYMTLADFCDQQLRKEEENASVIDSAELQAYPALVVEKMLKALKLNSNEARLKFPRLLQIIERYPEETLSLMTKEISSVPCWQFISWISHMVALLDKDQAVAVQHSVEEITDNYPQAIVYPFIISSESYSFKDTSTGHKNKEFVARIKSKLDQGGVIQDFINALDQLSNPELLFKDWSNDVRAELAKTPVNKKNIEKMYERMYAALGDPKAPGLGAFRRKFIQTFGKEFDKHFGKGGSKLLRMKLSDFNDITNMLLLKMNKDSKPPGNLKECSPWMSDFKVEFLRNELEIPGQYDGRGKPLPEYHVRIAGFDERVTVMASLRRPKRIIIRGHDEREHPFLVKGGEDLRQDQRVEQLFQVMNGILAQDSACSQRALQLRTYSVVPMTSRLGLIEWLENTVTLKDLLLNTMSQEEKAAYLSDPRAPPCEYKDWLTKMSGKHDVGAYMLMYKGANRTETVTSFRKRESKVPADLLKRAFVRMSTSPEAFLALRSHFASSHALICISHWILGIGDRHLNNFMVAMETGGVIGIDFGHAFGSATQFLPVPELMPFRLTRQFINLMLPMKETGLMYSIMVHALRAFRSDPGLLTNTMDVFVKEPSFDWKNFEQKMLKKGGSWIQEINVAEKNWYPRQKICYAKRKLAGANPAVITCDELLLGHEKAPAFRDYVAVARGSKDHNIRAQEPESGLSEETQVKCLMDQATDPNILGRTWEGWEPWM

Structure (SMILES) | IC50 [1] [µM] | IC50 (Platelet) [µM] | IC50 [2] [µM]
O=c1nc(N2CCOCC2)oc2cc3ccc(OCc4cccnc4)cc3cc12 | 1.7 | 55 | 
CN1CCN(CCOc2cccc3cc4c(=O)nc(N5CCOCC5)oc4cc23)CC1 | 3.09 | 100 | 
O=c1nc(N2CCOCC2)oc2cc3c(OCc4ccccn4)cccc3cc12 | 0.93 | ≥ 100 | 
O=c1nc(N2CCOCC2)oc2c1cc(OCc1ccccn1)c1ccccc12 | 2.43 | 100 | 
O=c1cc(N2CCOCC2)oc2c1ccc1ccccc12 |  |  | 0.3
O=c1nc(N2CCOCC2)oc2ccc3ccccc3c12 | 0.72 | 450 | 
O=c1nc(N2CCOCC2)oc2c1ccc1ccccc12 | 0.42 | 280 | 
O=c1nc(N2CCOCC2)oc2c1cc(OCc1cccnc1)c1ccccc12 | 0.717 | 100 | 
CN1CCN(CCOc2ccc3cc4oc(N5CCOCC5)nc(=O)c4cc3c2)CC1 | 0.19 | 100 | 
O=c1nc(N2CCOCC2)oc2cc3ccc(OCc4ccccn4)cc3cc12 | 0.096 | 100 | 
O=c1nc(N2CCOCC2)oc2cc3c(OCc4cccnc4)cccc3cc12 | 0.33 | 85 | 
CN1CCN(CCOc2cc3c(=O)nc(N4CCOCC4)oc3c3ccccc23)CC1 | 0.76 | 100 | 
O=c1nc(N2CCOCC2)oc2cc3ccccc3cc12 | 6.5 | 155 | 
